Source: PubChem BioAssay (several laboratories)
Most compounds without a hit are left out; they make up all but 3.6% or so of the library.
Measles CPE: protection of cells from measles virus | Measles virus-infected cells, CPE protection, absorbance | protection (pct of control), % at 4 µM | 140,000 compounds, 1.5% hits | AID 841; in the data active = protection mostly above about 24%, no sharp cut-off; inactive = mostly below about 26%
Yeast lifespan up: extends the lifespan of yeast; S. cerevisiae growth with nicotinamide, OD615; deaD strain in restrictive glucose medium; inhibition of the nicotinamide effect, % at 10 µM; 130,000 compounds, 0.68% hits; AID 775;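 active = inhibition above a set limit, placed 3 SD over the median of all compounds, cut at about 26% in these data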;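 note: 0% = nicotinamide-treated wells and 100% = cells grown without nicotinamide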
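Measured by: optical density (absorbance) at 615 nm; System: modified budding yeast, DeaD strain; Medium: restrictive CSMM-D dextrose medium; Timing: 4 h preincubation then 48 h treatment at 30 °C.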
BB579 growth dn: reduces growth of yeast BB579 in restrictive medium. S. cerevisiae BB579 growth, OD615, 48 h. inhibition, % at 10 µM. 140,000 compounds, 0.51% hits;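 active = inhibition above a set limit, 3 SD over the mean compound inhibition, cut at about 44% in these data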
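Test system: Saccharomyces cerevisiae DeaD strain BB579, replicative lifespan model yeast | Buffer or medium: Restrictive CSMM-D medium | Doses: One dose, 10 µM compound with 0.25% DMSO | Incubation: 48 h exposure, 30 °C | Detection: Culture absorbance at 615 nm | Control set: Amphotericin B at 10 µg/mL as positive control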
Phagocyt inh: blocks phagocytosis by macrophages | AID 1029 | J774A.1 macrophage IgG-bead phagocytosis, imaging | inhibition, % at 5 µM | 110,000 compounds, 0.07% hits;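 active = inhibition above the mean of the plate negative controls plus 5 SD, cut at about 13% in these data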;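 note: phagocytic index as fraction of beads internalized from green versus red external bead signal; plate controls were DMSO negative control for no effect and cytochalasin-D positive control for full effect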
RAM network inh: inhibitors of the yeast RAM network; S. cerevisiae dse1pr::URA3 reporter, 5-FOA growth OD615, 2 d; analog-sensitive cbk1-as2 kinase mutant strain; inhibition, % at 50 µM; 190,000 compounds, 1.8% hits;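 active = inhibition above a set limit, 3 SD over mean compound inhibition, cut at about 8.4% in these data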;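 note: 0% = DMSO-only wells with no growth and 100% = 10 µM 1-NA-PP1 full growth; inhibition rescues growth on 5-FOA so higher OD means more RAM inhibition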
Active calls of the source: *; x = no result given.

SMILES	Measles CPE	Yeast lifespan up	BB579 growth dn	Phagocyt inh	RAM network inh
COc1ccc(CCN(C(=S)Nc2ccccc2)C2CC(=O)N(c3ccccc3)C2=O)cc1 (stereo not given)	3.0	-16.9	-44.5	x	3.3
CCn1cc(S(=O)(=O)c2ccc(C)cc2)[nH]c1=O	x	x	x	x	2.0
CCOC(=O)N1CCN(c2c(NCCc3ccccc3)c(=O)c2=O)CC1	5.3	-7.4	-47.2	-0.1	0.1
C#CCn1cc(/C=N/Nc2nc3ccccc3[nH]2)c2ccccc21	39.4	-0.6	-22.4	-5.7	0.9
Cc1c(-c2ccccn2)c(=O)[nH]n1-c1ccc(F)cc1	x	x	x	x	1.1
O=C(/C=C/c1ccccc1)NC(NC(=S)Nc1cccc(Cl)c1)C(Cl)(Cl)Cl (stereo not given)	18.6	0.0	-26.0	-2.0	8.9*
C=CCn1c(SCc2nc(N)nc(N(C)C)n2)nnc1-c1cccnc1	36.0*	-0.8	2.4	-3.0	1.0
CCNC(=O)NC(=O)C(C)On1nnc2ccc(S(=O)(=O)N(CC)CC)cc21 (stereo not given)	4.7	28.1*	-37.5	-9.6	5.5
CCn1c(=O)c2cc(C(=O)NCCN3CCOCC3)sc2c2ccccc21	5.3	-9.9	5.7	-0.7	-1.0
Cc1ccc(S(=O)(=O)CCC(=O)Nc2ccc(S(=O)(=O)N(C)C)cc2)cc1	x	x	x	x	-0.3
C=CCn1c(=O)c2ccccc2n2c(SCc3cc(=O)n4ccsc4n3)nnc12	66.4*	-18.4	-31.4	-1.0	1.7
CCOC(=O)C1(Cc2ccccc2)CCN(Cc2cn[nH]c2-c2ccccc2)CC1	x	x	x	x	2.1
CS(=O)(=O)c1nc(-c2cccs2)cc(C(F)(F)F)n1	11.2	52.5*	-26.4	6.8	-1.7
O=C(O)CCCCCN1C(=O)/C(=C\c2ccncc2)SC1=S	12.9	52.2*	-15.5	-8.1	1.6
O=C(c1cccs1)N(Cc1ccco1)c1nc(-c2ccc(F)cc2)cs1	19.2	x	-33.6	x	6.5
Cc1cccn2c(/C=N/OCc3cccc(F)c3)c(-c3ccc(Cl)cc3)nc12	22.3	-8.4	-27.1	x	9.3*
Cc1cc(C(F)F)nn1CC(=O)NC1C(=O)N2C(C(=O)O)=C(CSc3nnnn3C)CSC12 (stereo not given)	x	x	x	x	0.8
O=C(NC1CCCCC1)Sc1ccc(Cl)cc1	7.4	-19.4	52.1*	-0.8	-1.0
COc1ccc(CCC(N)=O)cc1OC	27.3*	-12.4	-36.5	0.5	2.9
CC(C)NC(=O)COC(=O)c1cc(Br)ccc1Cl	51.6*	-3.6	-45.0	-0.3	-0.3
Cc1ccccc1OCCNc1cc(N2CCN(CCO)CC2)ccc1[N+](=O)[O-]	9.1	-6.4	-0.3	-6.3	-0.7
O=C(NCc1ccco1)c1cc(-c2ccco2)on1	85.2*	-8.6	-8.0	-1.0	0.0
COc1ccc(Cc2nc(-c3ccc(-n4cccc4)cc3)no2)cc1	10.6	-3.6	-26.7	0.1	6.4
COc1cccc(NC(=S)NCCc2ccccn2)c1	x	x	x	x	2.9
CN1CCN(CCNC(=O)c2cn(Cc3ccccc3F)nn2)CC1	x	x	x	x	3.0
SMILES	Measles CPE	Yeast lifespan up	BB579 growth dn	Phagocyt inh	RAM network inh
CCOc1ccc(NC(=O)C(Cc2ccccc2)NC(=O)C2CCCCC2)cc1 (stereo not given)	10.3	2.1	-58.9	-2.2	4.7
CS(=O)(=O)Nc1ccc(C(=O)N2CCN(c3ccccc3)CC2)cc1	42.2*	6.1	-16.2	-2.4	0.6
CCOC(=O)COc1cnc2ccccc2n1	x	x	x	x	0.1
CCCCN=C(NNc1ccc(Br)cc1)C(=O)OCC	4.7	-13.4	97.0*	-10.6	-1.0
CN(C[C@H](Cc1ccccc1)N(C[C@H](Cc1ccccc1)N(CC1(c2ccccc2)CC1)N=O)N=O)N=O	x	x	x	x	7.1
COCCCNC(=S)NCCCNc1nc2cc(C)cc(C)c2cc1C#N	x	x	x	x	1.9
O=C(CCSc1nc(-c2ccco2)cc(C(F)(F)F)n1)NCc1cccs1	21.8	x	-32.3	x	10.2*
CCOc1ccc(/C(O)=C2/C(=O)C(=O)N(c3cc(C)on3)C2c2ccc(C(=O)OC)cc2)cc1 (stereo not given)	4.9	-1.7	-24.3	3.3	1.8
O=C(CN1CCCCCC1)Nc1cccc([N+](=O)[O-])c1	x	x	x	x	0.1
COc1cc(/C=C/C(=O)CC(=O)/C=C/c2ccc(O)c(OC)c2)ccc1O	18.1	-1.4	-6.4	x	8.7*
Cc1ccc2[nH]c(=O)c(N3CCOCC3)c(-c3ccccc3)c2c1	77.6*	-3.9	28.6	-0.5	3.1
CCCCNC(=O)N1CCN(Cc2ccc(F)cc2)CC1	x	x	x	x	-0.6
O=C1C(=O)c2c(C(=O)c3ccccc3)coc2-c2ccccc21	3.8	-15.7	99.2*	2.1	-1.2
CC(Sc1nnc(C(F)(F)F)n1C)C(=O)NC(N)=O (stereo not given)	60.4*	-0.1	-34.5	-4.3	0.3
Cc1ccc(S(=O)(=O)N2CCC(C(=O)NCCc3ccccc3)CC2)cc1	9.4	15.0	-28.4	-0.3	2.4
O=C(/C=C/c1ccccc1)c1cc(Br)ccc(=O)c1O	6.8	-17.3	88.0*	0.4	0.1
Cc1cc(S(=O)(=O)N2CCN(c3ccccc3C)CC2)ccc1F	5.3	-10.2	-14.3	-0.5	5.8
OCCC1CN(Cc2cccn2-c2nccs2)CCN1Cc1ccc(F)c(F)c1 (stereo not given)	x	x	x	x	3.0
COc1ccc(-c2nc(SC(CC(=O)NCCN3CCOCC3)c3cccs3)n[nH]2)cc1 (stereo not given)	x	x	x	x	0.0
CCC(C(=O)NC(C)(C)C)N(C(=O)Cn1nnc(-c2cccs2)n1)c1cnc2ccccc2c1 (stereo not given)	80.2*	-17.4	-25.6	x	0.1
CC(C)c1ccccc1NC(=O)CCc1nc2ccccc2s1	6.0	-1.5	-11.4	0.0	4.4
O=C(CSc1nc2cc(Cl)ccc2s1)NCc1ccc2c(c1)OCO2	7.5	7.4	7.2	-4.2	10.5*
O=C(O)c1ccc(N2C(=O)C3C4c5ccccc5C(Br)(c5ccccc54)C3C2=O)cc1 (stereo not given)	x	x	x	x	3.0
O=C(CCC(NC(=O)OCc1ccccc1)C(=O)OCc1ccccc1)NCC(=O)OCc1ccccc1 (stereo not given)	7.5	4.9	-43.6	-10.6	8.8*
N#Cc1ccc(-c2ccccc2)nc1Sc1ccc(F)cc1	3.8	4.2	-58.4	2.1	5.7
SMILES	Measles CPE	Yeast lifespan up	BB579 growth dn	Phagocyt inh	RAM network inh
CSc1ccccc1C(=O)N1CCc2ccccc2C1	x	x	x	x	-1.0
COc1ccc(CCNC(=O)COC(=O)c2ccco2)cc1OC	39.0*	-1.6	-8.7	-1.2	2.1
CCCCNC(=O)/C=C/c1ccc(S(=O)(=O)Nc2ccc(OC)cc2)cc1	x	x	x	x	2.6
Cc1ccc(S(=O)(=O)n2nc(OC(=O)c3ccco3)cc2N)cc1	24.2	12.4	-30.0	x	2.2
O=C(NCCO)c1ccccc1O	25.5*	-8.6	-29.3	4.4	-1.3
Cc1cc(C(=O)Cn2nc(C(=O)O)c3ccccc3c2=O)c(C)n1CCc1ccc(Cl)cc1	x	x	x	x	2.3
CC(C)(C)n1nc2c(c1NC(=O)c1ccc(S(=O)(=O)N3CCCCC3)cc1)CS(=O)C2 (stereo not given)	43.8*	-14.6	23.1	x	-1.4
